This note sets out measurements from publication PMC6466550 (ACS Medicinal Chemistry Letters, 2019).

The assay deals with FOPFlash reporter. As to the kind of experiment: Wnt reporter assay, FOPFlash negative control. Particulars: 293T cells, 50 mM LiCl, 24 h, luciferase. The assay is classed as cell-based. A digest of the protocol: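 293T cells transfected with the FOPFlash plasmid, whose TCF/LEF binding sites are mutated. This plasmid served as a negative control for the TOPFlash reporter, which carries eight TCF/LEF binding-site repeats. Wnt signalling was activated with the GSK3beta inhibitor LiCl. Cells were exposed to increasing concentrations of test compound, and reporter activity was then measured.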
A general note: A reporter such as luciferase makes a cellular process visible.

For the compound `CCOC(=O)c1ccc(NS(=O)(=O)c2ccc(Br)cc2)cc1` [Compound 17], the “Effect on activity of FOP reporter” value is on record as “failed to prevent”.
